pIC50: −log10 of the molar value. Where only a bound is given, the exact number is not on record here.

In data set [1] the test system is AsPC-1 cells. In words: Cellular accumulation by LC-MS/MS. In kind it is cell-based, Human. As to conditions: AsPC-1, 10 μM, 48 h; Gem (Gem group), Gem and tcGem (LipotcGem group). The essentials:
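AsPC-1 cells were seeded at 5×10^6 per 10 cm dish overnight and exposed to 10 μM test compound for 12, 24 or 48 h. Cells were washed, counted and sonicated at 4°C in methanol-water (1:1). Parent nucleoside and prodrug were quantified by LC-MS/MS on a C8 UPLC column. The gradient was water/acetonitrile with 0.1% formic acid at 0.2 mL/min.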

Data set [2] deals with AsPC-1-luc orthotopic xenograft. In words: Pharmacodynamics in AsPC-1-luc orthotopic xenograft model. In kind it is in vivo, BALB/c nude mice. Put shortly: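 AsPC-1-luc cells were grown in RPMI-1640 with 10% FBS and 0.5 μg/mL puromycin. Under anaesthesia, 3×10^6 cells in 25 μL were injected into the pancreas of BALB/c nude mice. On day 7, luciferase substrate was given i.p. and mice were IVIS-imaged within 5 min, then grouped by bioluminescence. Dosing was i.v., Q3D × 6: 5% glucose, parent drug 10 mg/kg, or liposomal test compound 5 mg/kg. Mice were imaged on Days 17 and 27, followed by ex vivo organ imaging.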

In data set [3] the test system is AsPC-1 subcutaneous xenograft. In words: Pharmacodynamics in AsPC-1 subcutaneous xenograft model. The class given is in vivo, BALB/c nude mice. The essentials: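 Female BALB/c nude mice (18–20 g) received 5×10^6 AsPC-1 cells subcutaneously in the right flank. At ~100 mm3 they were sorted by volume and randomised into three groups. Dosing was i.v., Q3D × 6: 5% glucose vehicle, parent drug 10 mg/kg, or liposomal test compound 5 mg/kg. Tumour volume and body weight were followed throughout. Tumours were weighed on Day 30, one week after the last dose, and organs were taken for H&E. n = 5.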

The subject of the next data set is PANC-1 cells. The data set is described as follows: MTT cytotoxicity assay. The class given is cell-based, Human. (Formazan colour is commonly taken as a measure of viable cells.)
Data set [4] relates to AsPC-1 cells. In words: MTT cytotoxicity assay. In kind it is cell-based. As to conditions: Homo sapiens, ASPC1, 48 h, AsPC-1, 48 h incubation, 2×10^4 cells per well. The essentials:
(§1)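 Seeding was 2×10^4 per well for AsPC-1 and 1×10^4 for PANC-1, BxPC-3, Mia PaCa-2 and SU.86.86; cells adhered for 24 h at 37°C in 5% CO2. Test compound was given at 0.01, 0.1, 1, 10 and 100 μM for 48 h. MTT (5 mg/mL stock in PBS) was added for 4 h, dissolved in DMSO, and read at 490 nm. Viability was calculated against drug-free cells and cell-free blanks. Mean ± SD, n = 3.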

The next data set concerns BxPC-3 cells. The data set is described as follows: MTT cytotoxicity assay. In kind it is cell-based. As to conditions: Homo sapiens, BXPC-3, 48 h. Put shortly: as §1
The test system of a further data set is Mia PaCa-2 cells. The data set is described as follows: MTT cytotoxicity assay. In kind it is cell-based. As to conditions: Homo sapiens.
In a further data set the test system is SU.86.86 cells. The data set is described as follows: MTT cytotoxicity assay. The class given is cell-based. As to conditions: Homo sapiens, SU.86.86, 48 h. The essentials: as §1
The nature of data set [5]: Tissue distribution in AsPC-1 tumor-bearing mice. The class given is in vivo, BALB/c nude mice. As to conditions: i.v. 38 μmol/kg. Put shortly: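 BALB/c nude mice carrying subcutaneous AsPC-1 tumours (5×10^6 cells, right flank; 300–500 mm3) received one i.v. bolus at an equimolar 38 μmol/kg (parent drug 10 mg/kg; liposomal prodrug 19 mg/kg). After cardiac perfusion, tumour, heart, liver, spleen, lung, kidney and pancreas were collected at 0.5, 4, 8, 12 and 24 h. Parent nucleoside and prodrug were measured by LC-MS/MS.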

For data set [6], the system named is AsPC-1 cells. The data set is described as follows: Cell cycle analysis by flow cytometry. As to conditions: AsPC-1, 10 μM, 24 h. In kind it is cell-based, Human. The essentials: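 AsPC-1 cells were seeded at 5×10^5 per well in 6-well plates and exposed to 10 μM test compound. They were then fixed overnight in cold 70% ethanol, stained with propidium iodide containing RNase A in the dark at room temperature, and analysed by flow cytometry for cell-cycle phase percentages. Mean ± SD, n = 3.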
On the technique in general: In flow cytometry, cells or beads pass a laser one at a time.

In data set [7] the test system is AsPC-1 cells. The data set is described as follows: Transwell cell invasion assay. In kind it is cell-based, Human. As to conditions: AsPC-1, 1 μM, 48 h. Put shortly:
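AsPC-1 cells (1×10^4) were placed in serum-free medium in the upper chamber of 8-μm-pore transwells, with complete medium below, and treated with 1 μM test compound for 48 h. Cells on the upper membrane surface were swabbed off. Cells on the lower surface were stained with 0.5% crystal violet and counted per field under bright-field microscopy. Mean ± SD, n = 3.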

In the data set with AsPC-1 cells [1], `Nc1ccn([C@@H]2O[C@H](CO)[C@@H](O)C2(F)F)c(=O)n1` [Gem, Gemcitabine] returned an intracellular accumulation of 0.0015 nmol/10^6 cells. The “metastatic burden (bioluminescent signals, liver and intestine)” value in data set [2] (Day 27, ex vivo) is recorded as “moderate”. Besides, the “tumor inhibition rate (TIR)” value in data set [2] (orthotopic model, i.v. Q3D × 6, Gem 10 mg/kg, LipotcGem 5 mg/kg) is given as 50%. The “tumor inhibition rate (TIR), tumor weight” value in [3] (Day 30, i.v. Q3D × 6, Gem 10 mg/kg, LipotcGem 5 mg/kg) was determined as 49%. Further, in [3] (i.v. Q3D × 6, Gem 10 mg/kg, LipotcGem 5 mg/kg), the “tumor inhibition rate (TIR), tumor volume” value was found to be 50%. Further, in data set [3] (subcutaneous model, throughout treatment), the body weight result was “No significant weight loss”. Also, the negative logarithm of the IC50 (pIC50) (usually the IC50 on a negative log10 scale, so that one unit is a factor of ten) was under 4.00 in the data set on PANC-1 cells (Homo sapiens, PANC-1, 48 h); under 4.00 in the data set with AsPC-1 cells [4]; 5.36 in the data set with BxPC-3 cells; under 4.00 in the data set on Mia PaCa-2 cells (MIA PaCa-2, 48 h); 4.13 with Mia PaCa-2 cells (MIA PaCa-2, 72 h); under 4.00 with SU.86.86 cells. Besides, in the data set with PANC-1 cells (PANC-1, lower cell densities and extended exposure time), the cell viability result is given as “above 50%”. Moreover, the concentration in tumors in data set [5] (8 h, Gem (Gem group), Gem and tcGem (LipotcGem group)) was found to be 0.004 µmol/g. For the same compound, the “Gem concentration in tumor tissues and plasma over time” value in [5] is “undetectable beyond 8 h”. Further, the “Percentage of cells (%) S” value in the data set on AsPC-1 cells [6] was 35%. Also, the invading cells in the data set on AsPC-1 cells [7] was 129 ± 27 cells per field.
